{"data": "Assay results collected from several papers", "EGFR": "Epidermal growth factor receptor (EGFR, Homo sapiens, UniProt P00533)", "NPY1R": "Neuropeptide Y receptor type 1 (NPY1R, Homo sapiens, UniProt P25929)", "Transmembrane protease serine 6": "Transmembrane protease serine 6 (Homo sapiens, UniProt Q8IU80)", "SRPK3": "SRSF protein kinase 3 (SRPK3, Homo sapiens, UniProt Q9UPE1)", "AGTR1": "Type-1 angiotensin II receptor (AGTR1, Homo sapiens, UniProt P30556)", "note": "Compare with care: the assays were run in different laboratories."}
{"Structure (SMILES)": "C#Cc1n[nH]c2c(-c3cn([C@@H](C)c4ccccc4)c(=O)[nH]c3=O)cc(F)cc12", "target": "EGFR", "effect on": "enzyme activity", "action": "inhibitor", "tested at": "0.1 µM", "inhibition [%]": 0.9}
{"Structure (SMILES)": "CC(C)Cn1cnc2c(N)nc3ccccc3c21", "target": "NPY1R", "effect on": "ligand displacement", "technique": "radioligand", "tested at": "10 µM", "inhibition [%]": 13}
{"Structure (SMILES)": "CC(C)C(CC(=O)NO)N=[N+]=[N-] (stereo not shown)", "target": "Endoplasmic reticulum aminopeptidase 2 (ERAP2, Homo sapiens, UniProt Q6P179)", "effect on": "enzyme activity", "action": "inhibitor", "technique": "fluorescence", "tested at": "300 µM", "inhibition [%]": 5}
{"Structure (SMILES)": "COc1ccc(S(=O)(=O)N2CCCCC2)cc1C", "target": "NPY1R", "effect on": "ligand displacement", "technique": "radioligand", "tested at": "10 µM", "inhibition [%]": "< 30"}
{"Structure (SMILES)": "Cc1ccc2nc(N3C(=O)C(O)=C(C(=O)OC(C)(C)C)C3c3ccc(-c4ccc(Cl)cc4)o3)sc2c1 (stereo not shown)", "target": "UDP-N-acetylenolpyruvoylglucosamine reductase (murB, Escherichia coli K-12, UniProt P08373)", "effect on": "enzyme activity", "action": "inhibitor", "tested at": "20 µM", "inhibition [%]": 46}
{"Structure (SMILES)": "CN1CCN(CCCOc2ccc3occc(=O)c3c2)CC1", "target": "Transmembrane protease serine 6", "effect on": "enzyme activity", "action": "inhibitor", "technique": "fluorescence", "tested at": "10 µM", "inhibition [%]": 5}
{"Structure (SMILES)": "Cn1cc(-c2cc(F)cc(N3CCn4c(cc5c4CCCC5)C3=O)c2CO)cc(Nc2ccc(N3CCN(C4COC4)CC3)cn2)c1=O", "target": "SRPK3", "effect on": "enzyme activity", "action": "inhibitor", "tested at": "0.1 µM", "inhibition [%]": 15}
{"Structure (SMILES)": "COc1cc(Nc2ncc(F)c(Nc3ccc4c(n3)NC(=O)C(C)(C)O4)n2)cc(OC)c1OC", "target": "Serine/threonine-protein kinase TAO1 (TAOK1, Homo sapiens, UniProt Q7L7X3)", "effect on": "binding", "tested at": "10 µM", "inhibition [%]": 92}
{"Structure (SMILES)": "c1ccc(C(NCCNC(c2ccccc2)c2ccccc2)c2ccccc2)cc1", "target": "AGTR1", "effect on": "cell-free assay", "tested at": "10 µM", "inhibition [%]": 40}
{"Structure (SMILES)": "CN(CCN1CCC(OC(=O)Nc2ccccc2-c2ccccc2)CC1)C(=O)c1ccc(CN2CCC(C(N)=O)CC2)cc1", "target": "AGTR1", "effect on": "ligand displacement", "technique": "radioligand", "tested at": "1 µM", "inhibition [%]": 3}
{"Structure (SMILES)": "COCCN(CCOC)C(=O)[C@@]12C[C@@H]1[C@@H](n1cnc3c(NC(C4CC4)C4CC4)nc(Cl)nc31)[C@H](O)[C@@H]2O", "target": "Adenosine receptor A3 (ADORA3, Homo sapiens, UniProt P0DMS8)", "effect on": "ligand displacement", "technique": "radioligand", "tested at": "10 µM", "inhibition [%]": 30}
{"Structure (SMILES)": "C#Cc1n[nH]c2c(-c3cn(C(C)c4ccccn4)c(=O)[nH]c3=O)cc(F)cc12 (stereo not shown)", "target": "EGFR", "effect on": "enzyme activity", "action": "inhibitor", "tested at": "1 µM", "inhibition [%]": -3.8}
{"Structure (SMILES)": "CC(C)N1CCC[C@H]1CNC(=O)c1cn(C2CCCC2)c(=O)c2c1c1ccccc1n2C", "target": "NPY1R", "effect on": "ligand displacement", "technique": "radioligand", "tested at": "10 µM", "inhibition [%]": 5}
{"Structure (SMILES)": "COCc1c(-c2cc3cc(C)cc(OC)c3s2)c2c(N)ncnn2c1CN1CCNC(=O)C1", "target": "AGTR1", "effect on": "ligand displacement", "technique": "radioligand", "tested at": "10 µM", "inhibition [%]": 9}
{"Structure (SMILES)": "C[C@H](C(=O)N[C@H]1COc2ccccc2[C@@H]1S(C)(=O)=O)c1ccc(F)cc1", "target": "AGTR1", "effect on": "cell-free assay", "tested at": "10 µM", "inhibition [%]": -6}
{"Structure (SMILES)": "O=c1ccoc2ccc(OCCCCN3CCCCC3)cc12", "target": "Transmembrane protease serine 6", "effect on": "enzyme activity", "action": "inhibitor", "technique": "fluorescence", "tested at": "10 µM", "inhibition [%]": 12}
{"Structure (SMILES)": "Cn1cc(-c2cccc(N3CCc4c(sc5c4CC(C)(C)C5)C3=O)c2CO)cc(Nc2ccncn2)c1=O", "target": "SRPK3", "effect on": "enzyme activity", "action": "inhibitor", "tested at": "1 µM", "inhibition [%]": 9}
{"Structure (SMILES)": "O=C(Nc1cccnn1)N1CCN([C@@H]2CCOc3cc(C(F)(F)F)ccc32)CC1", "target": "Vasopressin V2 receptor (AVPR2, Homo sapiens, UniProt P30518)", "effect on": "cell-free assay", "tested at": "20 µM", "inhibition [%]": -4}
{"Structure (SMILES)": "CCN(CC)CCCC[C@H](NC(=O)[C@H](CC(C)C)NC(=O)[C@H](C)NC(=O)[C@H](Cc1ccccc1)NC(=O)c1ccc(C(C)(C)C)cc1)C(=O)N[C@@H](CO)C(=O)OC", "target": "AGTR1", "effect on": "ligand displacement", "technique": "radioligand", "tested at": "10 µM", "inhibition [%]": -4}
